Test results: ChEMBL document CHEMBL4842338, “System-oriented optimization of multi-target 2,6-diaminopurine derivatives: Easily accessible broad-spectrum antivirals active against flaviviruses, influenza virus and SARS-CoV-2” (Eur J Med Chem, 2021)
pIC50: −log10 of the molar value.

How the values were obtained:
[1] = Selectivity index, ratio of CC50 for human Calu-3 cells infected with SARS-COV-2 to IC50 for SARS-COV 2 infected in human Calu-3 cells; type: toxicity, cell-based; conditions: read-out: Selectivity Index
SARS-CoV-2 [2] = assay: Antiviral activity against SARS-COV 2 infected in human Calu-3 cells assessed as inhibition of viral replication at MOI of 0.01 followed by removal of test compound after cell virus adsorption incubated for 72 hrs by ENTRY-DYRA method; type: functional, organism-based; conditions: Severe acute respiratory syndrome coronavirus 2, Calu-3, 72 h
SARS-CoV-2 [3] = assay: Antiviral activity against SARS-COV 2 infected in human Calu-3 cells assessed as inhibition of viral replication at MOI of 0.01 and incubated after 2 hrs post infection for 48 hrs by direct yield reduction assay; type: functional, organism-based; conditions: Severe acute respiratory syndrome coronavirus 2, Calu-3
[4] = (§1) Cytotoxicity against human Calu-3 cells infected with SARS-COV-2 by celltiter-glo luminescent cell viability assay; type: cell-based; conditions: Calu-3 cells infected with SARS-COV-2
Method in brief: (§2)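 Compound-exposed cells assessed by CellTiter-Glo luminescence versus DMSO control; CC50 from dose-response.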

[5] = Cytotoxicity against MDCK cells assessed as reduction in cell viability measured after 24 hrs by MTT assay; type: cell-based, Canis lupus familiaris; conditions: dog, MDCK cells
dengue virus type 2 [6] = assay: Antiviral activity against Dengue virus serotype 2 New Guinea C infected in pre-seeded Huh-7 cells assessed as inhibition of viral replication incubated for 72 hrs by immunodetection based direct yield reduction assay; type: functional, organism-based; conditions: Dengue virus, New Guinea C, Huh-7, 72 h; read-out: IC50
Zika virus [7] = assay: Antiviral activity against Zika virus H/PF/2013 infected in pre-seeded Huh-7 cells assessed as inhibition of viral replication incubated for 72 hrs by immunodetection based direct yield reduction assay; type: functional, organism-based; conditions: H/PF/2013, Huh-7, 72 h
Method in brief: (§3)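 Direct yield reduction in Huh7 cells (7000/well), infected with 50 TCID₅₀ of DENV or ZIKV, or 25 TCID₅₀ of WNV. Adsorption 1 h at 37 °C, then virus removed and serial compound dilutions added. Incubated 72 h (DENV, ZIKV) or 48 h (WNV). Viral antigen immunodetected on the monolayer. IC₅₀ by non-linear regression, mean of three experiments. SI = CC₅₀ (Huh7, CellTiter-Glo luminescence)/IC₅₀.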

West Nile virus [8] = assay: Antiviral activity against West Nile virus lineage 1 (Italy/2009) infected in pre-seeded Huh-7 cells assessed as inhibition of viral replication incubated for 48 hrs by immunodetection based plaque reduction assay; type: functional, organism-based; conditions: Huh-7, 48 h
Influenza A virus [9] = assay: Antiviral activity against Influenza A Puerto Rico/8/34/H1N1 infected in human A549 cells assessed as inhibition of viral replication after 24 hrs by hemagglutination assay; type: functional, organism-based; conditions: A/Puerto Rico/8/1934(H1N1), A549, 24 h
Influenza A virus [10] = assay: Antiviral activity against Influenza A Puerto Rico/8/34/H1N1 infected in MDCK cells assessed as inhibition of viral replication measured in supernatants of infected cells after 24 hrs by hemagglutination assay; type: functional, organism-based; conditions: A/Puerto Rico/8/1934(H1N1)
[11] = Selectivity index, ratio of CC50 for human Huh-7 cells to IC50 for Dengue virus serotype 2 New Guinea C infected in pre-seeded Huh-7 cells assessed as inhibition of viral replication incubated for 72 hrs by immunodetection based secondary yield reduction assay; type: toxicity, cell-based; conditions: read-out: Selectivity Index
Zika virus [12] = assay: Antiviral activity against Zika virus H/PF/2013 infected in pre-seeded Huh-7 cells assessed as inhibition of viral replication incubated for 72 hrs by immunodetection based plaque reduction assay; type: functional, organism-based; conditions: H/PF/2013, Huh-7, 72 h
[13] = Selectivity index, ratio of CC50 for human Huh-7 cells to IC50 for Dengue virus serotype 2 New Guinea C infected in pre-seeded Huh-7 cells assessed as inhibition of viral replication incubated for 72 hrs by immunodetection based plaque reduction assay; type: toxicity, cell-based; conditions: read-out: Selectivity Index
[14] = (§4) Cytotoxicity against African green monkey Vero E6 cells infected with SARS-COV-2 by celltiter-glo luminescent cell viability assay; type: cell-based, Vero C1008; conditions: chlorocebus sabaeus, Vero E6 cells infected with SARS-COV-2; method in brief: as §2
[15] = Selectivity index, ratio of CC50 for human A549 cells to IC50 for Influenza A Puerto Rico/8/34/H1N1 infected in human A549 cells; type: toxicity, cell-based; conditions: read-out: Selectivity Index
Method in brief: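 MDCK or A549 cells (2.5 × 10⁵/well) infected with A/Puerto Rico/8/34 H1N1 for 1 h at 37 °C, then washed. Compound (0.5–20 μM) added in 2% FBS medium for 24 h, with DMSO final ≤0.2%. Virus in supernatants read by hemagglutination. CC₅₀ by MTT (2 × 10⁴ cells/well, same concentrations, 24 h, absorbance 570 nm). SI = CC₅₀/IC₅₀.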

[16] = Selectivity index, ratio of CC50 for human Huh-7 cells to IC50 for Zika virus H/PF/2013 infected in pre-seeded Huh-7 cells assessed as inhibition of viral replication incubated for 72 hrs by immunodetection based plaque reduction assay; type: toxicity, cell-based; conditions: read-out: Selectivity Index
Zika virus [17] = assay: Antiviral activity against Zika virus H/PF/2013 infected in pre-seeded Huh-7 cells assessed as inhibition of viral replication incubated for 72 hrs by immunodetection based secondary yield reduction assay; type: functional, organism-based; conditions: H/PF/2013, Huh-7, 72 h
[18] = Cytotoxicity against human A549 cells assessed as reduction in cell viability measured after 24 hrs by MTT assay; type: cell-based; conditions: A549 cells
[19] = Selectivity index, ratio of CC50 for human Huh-7 cells to IC50 for West Nile virus lineage 1 (Italy/2009) infected in pre-seeded Huh-7 cells assessed as inhibition of viral replication incubated for 48 hrs by immunodetection based plaque reduction assay; type: toxicity, cell-based; conditions: read-out: Selectivity Index
[20] = Selectivity index, ratio of CC50 for human Huh-7 cells to IC50 for West Nile virus lineage 1 (Italy/2009) infected in pre-seeded Huh-7 cells assessed as inhibition of viral replication incubated for 48 hrs by immunodetection based direct yield reduction assay; type: toxicity, cell-based; conditions: read-out: Selectivity Index; method in brief: as §3
dengue virus type 2 [21] = assay: Antiviral activity against Dengue virus serotype 2 New Guinea C infected in pre-seeded Huh-7 cells assessed as inhibition of viral replication incubated for 72 hrs by immunodetection based plaque reduction assay; type: functional, organism-based; conditions: Huh-7, 72 h
[22] = Selectivity index, ratio of CC50 for human Huh-7 cells to IC50 for Zika virus H/PF/2013 infected in pre-seeded Huh-7 cells assessed as inhibition of viral replication incubated for 72 hrs by immunodetection based direct yield reduction assay; type: toxicity, cell-based; conditions: read-out: Selectivity Index; method in brief: as §3
[23] = Cytotoxicity against human Huh-7 cells assessed as reduction in cell viability by Celltiter-Glo luminescent cell viability assay; type: cell-based; conditions: Huh-7 cells; method in brief: as §2
SARS-CoV-2 [24] = assay: Antiviral activity against SARS-COV 2 infected in monkey Vero E6 cells assessed as inhibition of viral replication at MOI of 0.01 and incubated after 2 hrs post infection for 48 hrs by direct yield reduction assay; type: functional, organism-based; conditions: Severe acute respiratory syndrome coronavirus 2, Vero C1008
[25] = Selectivity index, ratio of CC50 for human Huh-7 cells to IC50 for Zika virus H/PF/2013 infected in pre-seeded Huh-7 cells assessed as inhibition of viral replication incubated for 72 hrs by immunodetection based secondary yield reduction assay; type: toxicity, cell-based; conditions: read-out: Selectivity Index
[26] = Selectivity index, ratio of CC50 for human Huh-7 cells to IC50 for Dengue virus serotype 2 New Guinea C infected in pre-seeded Huh-7 cells assessed as inhibition of viral replication incubated for 72 hrs by immunodetection based direct yield reduction assay; type: toxicity, cell-based; conditions: read-out: Selectivity Index; method in brief: as §3
West Nile virus [27] = assay: Antiviral activity against West Nile virus lineage 1 (Italy/2009) infected in pre-seeded Huh-7 cells assessed as inhibition of viral replication incubated for 48 hrs by immunodetection based direct yield reduction assay; type: functional, organism-based; conditions: West Nile virus, lineage 1 (Italy/2009), Huh-7, 48 h; read-out: IC50
[28] = Selectivity index, ratio of CC50 for human Huh-7 cells infected with SARS-COV-2 to IC50 for SARS-COV 2 infected in human Huh-7; type: toxicity; conditions: read-out: Selectivity Index
SARS-CoV-2 [29] = assay: Antiviral activity against SARS-COV 2 infected in human Caco-2 cells assessed as inhibition of viral replication at MOI of 0.01 and incubated after 2 hrs post infection for 48 hrs by immunodetection assay; type: functional, organism-based; conditions: Severe acute respiratory syndrome coronavirus 2, Caco-2
Caco-2 = assay: Cytotoxicity against human Caco2 cells infected with SARS-COV-2 assessed as reduction in cell viability by celltiter-glo luminescent cell viability assay; type: cell-based; method in brief: as §2
Huh-7 = assay: Cytotoxicity against human Huh-7 cells infected with SARS-COV-2 assessed as reduction in cell viability by celltiter-glo luminescent cell viability assay; type: cell-based; conditions: huh-7; method in brief: as §2
SARS-CoV-2 [30] = assay: Antiviral activity against SARS-COV 2 infected in human Huh-7 cells; type: functional, organism-based; conditions: Severe acute respiratory syndrome coronavirus 2, Huh-7
SARS-CoV-2 [31] = assay: Antiviral activity against SARS-COV 2 infected in human Caco-2 cells; type: functional, organism-based; conditions: Severe acute respiratory syndrome coronavirus 2, Caco-2
SARS-CoV-2 [32] = assay: Antiviral activity against SARS-COV 2 infected in African green monkey Vero E6 cells; type: functional, organism-based; conditions: Severe acute respiratory syndrome coronavirus 2, Vero C1008
Vero C1008 = assay: as §4; type: cell-based; conditions: chlorocebus sabaeus, vero c1008; method in brief: as §2
SARS-CoV-2 [33] = assay: Antiviral activity against SARS-COV 2 infected in human Huh-7 cells assessed as inhibition of viral replication at MOI of 0.01 and incubated after 2 hrs post infection for 48 hrs by direct yield reduction assay; type: functional, organism-based; conditions: Severe acute respiratory syndrome coronavirus 2, Huh-7
[34] = Selectivity index, ratio of CC50 for African green monkey Vero E6 cells infected with SARS-COV-2 to IC50 for SARS-COV 2 infected in monkey Vero E6 cells; type: toxicity, cell-based, Vero C1008; conditions: read-out: Selectivity Index
Calu-3 = assay: as §1; type: cell-based; conditions: calu-3; method in brief: as §2
[35] = Selectivity index, ratio of CC50 for human Caco-2 cells infected with SARS-COV-2 to IC50 of SARS-COV 2 infected in human Caco-2 cells; type: toxicity, cell-based; conditions: read-out: Selectivity Index

CN(C)C(=O)COC(=O)Cc1ccc(OC(=O)c2ccc(NC(=N)N)cc2)cc1 [CAMOSTAT]
selectivity ratio [1]: 243
pIC50 (SARS-CoV-2 [2]): 7.40
pIC50 (SARS-CoV-2 [3]): 6.09
CC50 [4]: 200 µM

NC(=O)c1ncn([C@@H]2O[C@H](CO)[C@@H](O)[C@H]2O)n1 [RIBAVIRIN]
CC50 at 24 h [5]: > 50 µM
pIC50 (dengue virus type 2 [6]): 5.12
pIC50 (Zika virus [7]): 5.42
pIC50 (West Nile virus [8]): 5.17
pIC50 (Influenza A virus [9]): 4.43
pIC50 (Influenza A virus [10]): 5.02
selectivity ratio at 72 h [11]: 50
pIC50 (Zika virus [12]): 5.66
selectivity ratio at 72 h [13]: 49
CC50 [14]: > 400 µM
selectivity ratio [15]: > 1.3
selectivity ratio at 72 h [16]: 91
pIC50 (Zika virus [17]): 5.36
CC50 at 24 h [18]: > 50 µM
selectivity ratio at 48 h [19]: 30
selectivity ratio at 48 h [20]: 21
pIC50 (dengue virus type 2 [21]): 5.39
selectivity ratio at 72 h [22]: 53
CC50 [23]: 200 µM
pIC50 (SARS-CoV-2 [24]): 3.96
selectivity ratio at 72 h [25]: 45
selectivity ratio at 72 h [26]: 26
pIC50 (West Nile virus [27]): 5.02

CCC(CC)COC(=O)[C@H](C)N[P@](=O)(OC[C@H]1O[C@@](C#N)(c2ccc3c(N)ncnn23)[C@H](O)[C@@H]1O)Oc1ccccc1 [REMDESIVIR]
selectivity ratio [28]: 19200
pIC50 (SARS-CoV-2 [29]): 8.00
selectivity ratio [1]: 882
CC50 (Caco-2): 80 µM
CC50 (Huh-7): 77 µM
pIC50 (SARS-CoV-2 [30]): 8.70
pIC50 (SARS-CoV-2 [31]): 6.42
pIC50 (SARS-CoV-2 [32]): 4.57
CC50 (Vero C1008): 166 µM
pIC50 (SARS-CoV-2 [3]): 6.96
pIC50 (SARS-CoV-2 [33]): 8.40
selectivity ratio [34]: 28
CC50 (Calu-3): 97 µM
pIC50 (SARS-CoV-2 [24]): 5.22
selectivity ratio [35]: 8000
